Active and inactive are the calls of the source. The calls are words filed in the database; no cut-off is given here.
Key:
Plasmodium chabaudi [1] = assay: Antimalarial activity against Plasmodium chabaudi infected in BALB/c mouse assessed as reduction in blood parasitaemia level at 3 to 30 mg/kg, ip treated on day 1 to day 3 post-infection measured on day 4 post-infection by Giemsa staining based light microscopy; format: functional, organism-based
Procedure, shortened: (§1)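 Groups of five BALB/c mice infected i.p. with 2 × 10^7 P. chabaudi-parasitized erythrocytes. Day 1 pre-treatment parasitaemia read from tail-blood thin smears, then i.p. dosing at 0.03, 0.3, 3, 10 or 30 mg/kg, repeated for two more days. Day 4 parasitaemia scored by light microscopy of Giemsa-stained thin smears; dose-response evaluated by probit analysis.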

[2] = Selectivity index, ratio of CC50 for human HepG2 cells to EC50 for Plasmodium falciparum; format: toxicity, cell-based; settings: read-out: Ratio CC50/EC50
Procedure, shortened: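 Ratio of HepG2 CC50 (resazurin assay) to the highest EC50 among P. falciparum K1, HB3 and W2. Parasite EC50 values are means of two independent experiments, each run in duplicate.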

[3] = AUC in Sprague-Dawley rat at 1 mg/kg, ip; format: ADME, organism-based; design: dose 1 mg/kg, route intraperitoneal; settings: plasma
[4] = Tmax in Sprague-Dawley rat at 1 mg/kg, ip; format: ADME, organism-based; design: dose 1 mg/kg, route intraperitoneal; settings: in vivo
[5] = Stability in mouse liver microsomes assessed as remaining compound level at 1 uM incubated for 5 mins in presence of NADPH measured after 30 mins by LC/MS/MS method; format: ADME; settings: read-out: Stability
Procedure, shortened: (§2)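 Percent parent compound remaining after 30 min incubation with liver microsomes; n = 3.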

Plasmodium chabaudi [6] = assay: Antimalarial activity against Plasmodium chabaudi infected in BALB/c mouse assessed as reduction in parasitaemia level treated intraperitoneally on day 1 to day 3 post-infection measured on day 4 post-infection by Giemsa staining based light microscopy; format: functional; procedure, shortened: as §1
Plasmodium falciparum [7] = assay: Antimalarial activity against tightly synchronized Plasmodium falciparum K1 assessed as parasite stage accumulation index at trophozoites stages at 10 uM treated at 6 to 30 hrs post-invasion by automated image mining based cytological profiling assay; format: functional, organism-based
[8] = AUC in Sprague-Dawley rat at 5 mg/kg, ip; format: ADME, organism-based; design: dose 5 mg/kg, route intraperitoneal; settings: plasma
Plasmodium falciparum [9] = assay: Antimalarial activity against tightly synchronized Plasmodium falciparum K1 assessed as parasite stage accumulation index at late ring stages at 10 uM treated at 6 to 30 hrs post-invasion by automated image mining based cytological profiling assay; format: functional, organism-based
Plasmodium falciparum [10] = assay: Antimalarial activity against tightly synchronized Plasmodium falciparum K1 assessed as parasite stage accumulation index at schizonts stages at 10 uM treated at 6 to 30 hrs post-invasion by automated image mining based cytological profiling assay; format: functional, organism-based
[11] = Half life in Sprague-Dawley rat at 1 mg/kg, ip; format: ADME, organism-based; design: dose 1 mg/kg, route intraperitoneal; settings: in vivo
Plasmodium chabaudi [12] = assay: Antimalarial activity against Plasmodium chabaudi infected in BALB/c mouse assessed as reduction in accumulation of ring-stage parasites level at 3 to 30 mg/kg, ip treated on day 1 to day 3 post-infection measured on day 4 post-infection by Giemsa staining based light microscopy; format: functional, organism-based; procedure, shortened: as §1
[13] = Half life in Sprague-Dawley rat at 5 mg/kg, ip; format: ADME, organism-based; design: dose 5 mg/kg, route intraperitoneal; settings: in vivo
[14] = Cmax in Sprague-Dawley rat at 5 mg/kg, ip; format: ADME, organism-based; design: dose 5 mg/kg, route intraperitoneal; settings: in vivo
[15] = Cmax in Sprague-Dawley rat at 1 mg/kg, ip; format: ADME, organism-based; design: dose 1 mg/kg, route intraperitoneal; settings: in vivo
Plasmodium falciparum [16] = assay: Antimalarial activity against Plasmodium falciparum W2 by automated image mining based cytological profiling assay; format: functional, organism-based
Procedure, shortened: (§3)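 Parasite cultures in 384-well format, read by automated imaging. Infected erythrocytes detected by DAPI nuclear staining against WGA-AlexaFluor 488 host-cell stain, and viability by Mitotracker Red CMXRos. Total culture parasitaemia quantified. EC50 given as mean±SD of two independent experiments, each in duplicate.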

[17] = Stability in human liver microsomes assessed as remaining compound level at 1 uM incubated for 5 mins in presence of NADPH measured after 30 mins by LC/MS/MS method; format: ADME; settings: read-out: Stability; procedure, shortened: as §2
[18] = Tmax in Sprague-Dawley rat at 5 mg/kg, ip; format: ADME, organism-based; design: dose 5 mg/kg, route intraperitoneal; settings: in vivo
Plasmodium falciparum [19] = assay: Antimalarial activity against Plasmodium falciparum K1 by automated image mining based cytological profiling assay; format: functional, organism-based; procedure, shortened: as §3
Plasmodium falciparum [20] = assay: Antimalarial activity against tightly synchronized Plasmodium falciparum K1 assessed as parasite stage accumulation index at early ring stages at 10 uM treated at 6 to 30 hrs post-invasion by automated image mining based cytological profiling assay; format: functional, organism-based
Plasmodium falciparum [21] = assay: Antimalarial activity against Plasmodium falciparum HB3 by automated image mining based cytological profiling assay; format: functional; procedure, shortened: as §3

AUC [3]: 9.79 µg·h/mL
Tmax [4]: 1 h
remaining at 0.5 h, 1 µM [5]: 88.6%
AUC [8]: 41.3 µg·h/mL
half-life [11]: 10.3 h
half-life [13]: 10.6 h
Cmax [14]: 12.9 µg/mL
Cmax [15]: 1.8 µg/mL
EC50 (Plasmodium falciparum [16]): 0.104 µM
remaining at 30 min, 1 µM [17]: 88.1%
Tmax [18]: 1 h
EC50 (Plasmodium falciparum [19]): 0.116 µM
EC50 (Plasmodium falciparum [21]): 0.104 µM
SMILES: COc1ccc(CO[C@H]([C@H](OCc2ccc(OC)cc2)c2cnc(N(C)C)nc2)[C@@H](COC(c2ccccc2)(c2ccccc2)c2ccccc2)OS(C)(=O)=O)cc1
inhibition (Plasmodium chabaudi [1]): Active
selectivity ratio [2]: > 680
inhibition (Plasmodium chabaudi [6]): Dose dependent effect
ED50 (Plasmodium chabaudi [6]; ip): 0.32 mg/kg
Activity (Plasmodium falciparum [7]): Active
Activity (Plasmodium falciparum [9]): Active
Activity (Plasmodium falciparum [10]): Active
inhibition (Plasmodium chabaudi [12]): Active
Activity (Plasmodium falciparum [20]): Active

— ChEMBL document CHEMBL3352416, “Discovery of carbohybrid-based 2-aminopyrimidine analogues as a new class of rapid-acting antimalarial agents using image-based cytological profiling assay” (J Med Chem, 2014)
